# Source: PubChem (several laboratories)
# Hits are enriched below; roughly 1.8% of the tested compounds scored in any of these assays.
# MT1-MMP act inh: MT1-MMP (human) activation inhibition | HT1080 RFP-PRO-GFP cells, GFP/RFP ratio fluorescence, overnight; percent of plate control window, DMSO zero | actives 0.061% (n = 360,000) | P50281 | AID 651647 | GFP/RFP ratio change, % at 20 µM;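 active = GFP/RFP ratio change of at least 30% with cell ATP level not reduced by more than half and red fluorescence within 50% of control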
#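 Assay system: HT1080 cells carrying an RFP-PRO-GFP reporter | Dosing: Single dose of 20 µM compound, 1% DMSO final | Incubation: Cells overnight before dosing, compound overnight, 37 °C, 5% CO2 | Evaluation: GFP/RFP fluorescence ratio | Control set: DMSO and RFP-L50D-GFP cell wells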
# iPSC survival up: hiPSC single-cell survival enhancement. ATPlite luminescence; 100% = ROCK inhibitor wells, 0% = DMSO. survival enhancement, % at 20 µM. actives 0.044% (n = 360,000); in the data active = survival enhancement above about 18%;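 note: cells exposed to compounds for 16 hours before the ATP read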
# DAGLB inhibitor: diacylglycerol lipase beta (human) inhibition | Q8NCG7 | HEK293T DAGLB membrane lysate, EnzChek fluorogenic substrate | inhibition, % at 5.17 µM | actives 0.059% (n = 340,000) | AID 504411; in the data active = inhibition above about 34%;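 note: 0% = enzyme with vehicle and 100% = wells lacking enzyme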
# Target sequence (Q8NCG7 whole entry, looked up): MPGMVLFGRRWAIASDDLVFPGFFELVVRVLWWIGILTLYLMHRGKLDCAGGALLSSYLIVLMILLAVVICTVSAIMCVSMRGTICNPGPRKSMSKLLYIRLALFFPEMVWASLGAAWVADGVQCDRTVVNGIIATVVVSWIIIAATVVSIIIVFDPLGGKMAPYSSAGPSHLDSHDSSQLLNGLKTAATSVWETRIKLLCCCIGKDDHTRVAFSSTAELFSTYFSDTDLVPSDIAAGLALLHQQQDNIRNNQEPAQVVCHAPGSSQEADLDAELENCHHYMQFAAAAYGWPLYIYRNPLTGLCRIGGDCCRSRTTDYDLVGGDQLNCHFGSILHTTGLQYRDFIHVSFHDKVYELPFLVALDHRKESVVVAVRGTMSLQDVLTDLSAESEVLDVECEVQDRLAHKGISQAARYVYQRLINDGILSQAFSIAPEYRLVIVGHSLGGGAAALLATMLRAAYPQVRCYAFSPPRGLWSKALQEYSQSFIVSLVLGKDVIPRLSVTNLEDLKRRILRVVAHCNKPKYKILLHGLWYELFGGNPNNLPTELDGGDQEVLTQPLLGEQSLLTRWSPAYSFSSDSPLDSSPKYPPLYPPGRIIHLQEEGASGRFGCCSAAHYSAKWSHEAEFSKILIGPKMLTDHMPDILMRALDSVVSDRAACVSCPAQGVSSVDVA
# Cneo AK release: Cryptococcus neoformans lysis via adenylate kinase release; C. neoformans lysis, adenylate kinase release luminescence, 4 h; normalised: neutral wells 0, clomiphene wells 100; lysis activity, % at 15 µM; actives 0.2% (n = 360,000);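 active = mean lysis activity across replicates of at least 80%, whatever share of replicates individually reach that level; inactive = mean lysis activity below 80%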
#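 Material – Cryptococcus neoformans yeast cells · Quantity – 5 × 10^6 yeast cells/mL · Buffer or medium – YPD medium · Compound – single dose · Timing – 4 h static compound exposure, 37 °C, read 1 h post-reagent · Signal – adenylate kinase release luminescence · Read-out basis – lysis from increased AK signal · Benchmarks – Clomiphene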
# Ecoli rRNA inh: selective bacterial rRNA inhibition in E. coli. E. coli WT GFP vs humanized-ribosome RFP mutants, fluorescence, 24 h; hits give low values; DMSO median 0, no signal -100. GFP signal change (wild-type ribosome), % (no concentration beside the values). actives 1.6% (n = 350,000). AID 720706;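 active = significant combined selectivity score with lowered wild-type GFP, culture density cut under 30%, mutant RFP and density less affected; inactive = any of these conditions unmet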
# SKN-1 inh: C. elegans SKN-1 inhibition | AID 624304 | C. elegans VP596 Pgst-4::GFP/RFP ratio, acrylamide-induced, 24 h | inhibition, % at 21.8 µM | actives 0.49% (n = 360,000);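 active = interference check ratio from 0.5 to 1.5 plus GFP to RFP signal ratio inhibition reaching or exceeding a fixed threshold, cut at about 30% in these data, passing the limit was not always enough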
# The depositor's hits bear a star; . = no result shown; ! = not active in a repeat.
SMILES,MT1-MMP act inh,iPSC survival up,DAGLB inhibitor,Cneo AK release,Ecoli rRNA inh,SKN-1 inh
COc1ccc(S(=O)(=O)N(CC(=O)NC2CC3CCC2C3)c2ccccc2OC)cc1 (stereo not drawn),-3,0,-1,.,-16,-19
C#CCn1ccc(O)c(Cc2c(F)cccc2Cl)c1=O,0,3,1,-1,2,15
COC(=O)c1ccc(-n2c(C)cc(C(=O)CSc3cccc[n+]3[O-])c2C)cc1,2,0,-3,.,-32,-14
N/C(=N\OC(=O)COc1ccc2ccccc2c1)c1cccnc1,1,-1,-4,-2,.,42*
C[C@@H]1CN([C@@H](C)CO)C(=O)c2cccc(NC(=O)Nc3ccccc3)c2O[C@@H]1CN(C)S(=O)(=O)c1ccc(Cl)cc1,.,.,.,-3,-25*,.
COc1ccc(Nc2nc(NCc3ccco3)nc(N/N=C/c3ccccc3F)n2)cc1,-2,1,3,-2,-27*,0
Cc1cc(C(=O)N2CCCC(C(=O)c3ccc(Cl)cc3C)C2)no1 (stereo not drawn),0,0,-11,-3,-2,-21
CCc1ccc(NC(=O)c2cc(-c3ccco3)on2)cc1,0,0,-6,.,.,45*
CCC(=O)N(C)C[C@@H]1Oc2cc(-c3ccccc3C)ccc2S(=O)(=O)N([C@@H](C)CO)C[C@@H]1C,.,.,.,-1,-4,.
COc1c(-c2ccc(O)cc2)oc2cc(O)cc(O)c2c1=O,2,-3,-2,-2,-20*,-4
C[C@H]1CN([C@@H](C)CO)C(=O)c2cc(C#CC3CCCC3)cnc2O[C@H]1CN(C)Cc1ccncc1,.,.,.,8,3,.
COc1ccc(NC(=O)Nc2ccc3c(c2)[C@@H]2C[C@H](CC(=O)NC4CCCC4)O[C@H](CO)[C@@H]2O3)cc1,.,.,.,3,0,.
Cc1cc(C)c(C#N)c(SCS(=O)Cc2ccc(Cl)cc2)n1 (stereo not drawn),9,0,-4,-1,-44*,1
N#Cc1ccc(NC(=O)COC(=O)CCNS(=O)(=O)c2ccccc2)cc1,-1,5,-1,0,-4,14
O=C(N/N=C/C1CC=CCC1)c1ccc(Cl)cc1O (stereo not drawn),3,-1,7,3,-29*,-2
CC(C)NC(=O)N(C)C[C@@H]1Oc2c(NS(=O)(=O)c3ccc(Cl)cc3)cccc2C(=O)N([C@H](C)CO)C[C@H]1C,.,.,.,-1,1,.
c1ccc(-c2csc(-c3cccnc3)n2)cc1,-1,1,-2,.,-21,42*
COc1ccccc1NC(=O)N1CCCCN2[C@H](CO)[C@H](c3ccc(-c4ccccc4)cc3)[C@H]2C1,.,.,.,8,.,.
COC(=O)C(C)Oc1cc(OC(C)C(=O)OC)c2c(-c3ccccc3)cc(=O)oc2c1 (stereo not drawn),-3,1,-2,1,-24*,9
OC(CN1CCN(C(c2ccccc2)c2ccccc2)CC1)c1ccccc1 (stereo not drawn),0,-1,-3,2,.,40*
CC(C)NC(=O)Nc1ccc2c(c1)CC(=O)N(C)C[C@@H](C)[C@H](CN(C)C(=O)OC(C)(C)C)O2,.,.,.,.,0,.
Cc1oc(-c2ccc(Cl)cc2)cc1C(=O)/C(C#N)=C/Nc1ccccc1,-9,0,7,.,-25*,-1
CS(=O)(=O)N1[C@@H]2c3ccc(-c4ccccc4)c(=O)n3C[C@@H]2[C@@H](CO)[C@@H]1C(=O)NC1CCC1,.,.,.,-2,0,.
C/C(=N\OCc1ccc(C#N)cc1)c1cc2ccccc2o1,5,0,-9,-3,-23,54*
COc1cc(OC)cc(-c2nnc(SCc3c(F)cccc3Cl)o2)c1,-3,0,-17,-1,-28*,10
SMILES,MT1-MMP act inh,iPSC survival up,DAGLB inhibitor,Cneo AK release,Ecoli rRNA inh,SKN-1 inh
C[C@@H]1CN([C@@H](C)CO)C(=O)c2cc(NS(=O)(=O)c3ccc(Cl)cc3)ccc2O[C@@H]1CN(C)Cc1ccc(-c2ccccc2)cc1,.,.,.,2,5,.
O=c1[nH]c2ccccc2cc1CN(Cc1cccnc1)S(=O)(=O)c1ccc(Cl)cc1,-3,-1,0,-3,-45*,12
COc1ccc(/C=C/c2cccc[n+]2C)c(O)c1,-3,0,0,-3,7,4
Cc1ccc(-c2nc(N3CCN(C)CC3)c3ccccc3n2)cc1,-4,0,-6,-2,-27*,17
COCC(=O)Nc1ccc2c(c1)C(=O)N(C)[C@@H]1CC[C@H](CC(=O)Nc3cn(C)nc3C)O[C@H]1CO2,.,.,.,-3,5,.
COc1ccc(C(=O)N/C(=C\c2cn(S(=O)(=O)N(C)C)c3ccccc23)C(=O)NCCCn2ccnc2)cc1,4,0,2,5,-5,15
COc1cccc(C(=O)Nc2ccc3c(c2)C(=O)N(C)C[C@H](OC)[C@H](C)CN(C(C)=O)[C@@H](C)CO3)c1,.,.,.,-2,1,.
CCCCn1nnc(NC(=O)c2sc3cc(Cl)ccc3c2Cl)n1,0,1,-4,0,.,15
OCCCNc1cc(-c2ccnc(Nc3cccc(Cl)c3)n2)ccn1,-16,-1,1,3,-20*,-38
O=C([C@H]1[C@H](CO)[C@H]2Cn3c(cccc3=O)[C@@H]1N2Cc1cccc(Cl)c1)N1CCOCC1,.,.,.,90*,4,.
COc1ccc2c3c([nH]c2c1)[C@H](CO)N(Cc1nccs1)CC31CN(Cc2cccnc2)C1,.,.,.,.,-1,.
O=C(c1cccs1)c1ccc(-c2cccs2)s1,-1,-3,-16,.,.,62*
O=C(Nc1ccc(F)cc1)N1C[C@H]2[C@@H](c3ccccc31)[C@@H](CO)N2C(=O)c1ccc(F)cc1,.,.,.,-2,0,.
CCCC(=O)NCc1ccc2c(c1)cc(C)n2C,25,-1,2,-2,.,54
Cn1cnc(CCNC(=O)C[C@H]2CC[C@@H]3[C@H](COC[C@H](O)CN3C(=O)Nc3ccc(Cl)cc3)O2)c1,.,.,.,-5,-21*,.
COc1cccc(NC(=O)c2cnn(-c3ccccc3)c2C)c1,11,0,-3,-4,-14,17
S=C(Nc1cc(Cl)cc(Cl)c1)N1CCN(c2ccccn2)CC1,1,0,0,-1,-1,2
C=CCn1c(SCC(=O)c2c(N)n(C)c(=O)n(C)c2=O)nnc1-c1ccoc1C,-2,-1,-1,0,5,35*
CCCCOc1ccc(C(=O)Nc2ccc(S(=O)(=O)Nc3onc(C)c3C)cc2)cc1,3,0,10,-4,-24*,-11
CSc1ccccc1NC(=O)Nc1cccc(Cl)c1,-3,2,-3,-3,-28*,16
CN(C)/C=N/c1ncc(C(=O)c2ccc(-c3ccccc3)cc2)s1,-1,0,-2,.,-18*,12
O=[N+]([O-])c1cccc(-c2cc3cccc[n+]3cc2-c2cccc([N+](=O)[O-])c2)c1,1,-1,1,2,.,4
O=C(NCc1ccncc1)c1csc([C@@H]2O[C@H](CO)[C@@H](O)[C@H]2O)n1,-3,4,.,1,17,18
